According to ChEMBL document CHEMBL1136925, “Structure-activity relationship of cyanine tau aggregation inhibitors” (J Med Chem, 2009):
Activity calls are given as the source filed them. The rule behind the calls is not given here.

Experiments:
[1] = Inhibition of His-tagged human recombinant 2N4R tau protein aggregation assessed as inhibition octadecyl sulphate-induced fibrillation by filter trap assay
Homo sapiens [2] = species: Homo sapiens; test: Inhibition of His-tagged human recombinan2N4R tau protein aggregation assessed as inhibition octadecyl sulphate-induced fibrillation up to 10 uM by filter trap assay
Homo sapiens [3] = species: Homo sapiens; test: Inhibition of His-tagged human recombinan2N4R tau protein aggregation assessed as inhibition octadecyl sulphate-induced fibrillation at 10 uM by filter trap assay
Homo sapiens [4] = species: Homo sapiens; test: Inhibition of human tau aggregation in human tau P301L mutant expressing JNPL3 transgenic mouse brain slices at 0.1 nM to 1 uM after 7 days; format: tissue-based
Procedure, shortened: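 Slices from postnatal day 10 JNPL3 mice were cultured 14 days, then exposed 7 days to compound (0.1 nM–1 μM). The contralateral hemisphere received DMSO (0.008%) as control. RIPA extracts were equalized for total protein, incubated in 1% sarkosyl for 30 min at room temperature, and spun 100,000g for 1 h at 20°C. The insoluble pellet was boiled in SDS buffer, immunoblotted with CP27 and quantified by densitometry (n = 3) relative to vehicle.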

Brain [5] = test: Induction of apoptosis in human tau P301L mutant expressing JNPL3 transgenic mouse brain slice assessed as cleaved PARP1 after 7 days by densitometry; format: tissue-based; details: 168 h
Procedure, shortened: (§1)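 Cortex and hippocampus slices (400 μm) cut from postnatal day 10 JNPL3 mouse brain, cultured 14 days on membrane inserts in 25% serum medium, then dosed for 7 days. The contralateral hemisphere received DMSO vehicle (0.008% final) as within-animal control. Slices were sonicated in cold RIPA with protease/phosphatase inhibitors and spun 20,000g for 20 min at 4°C. Supernatant α-tubulin and cleaved PARP1 were immunoblotted and quantified by densitometry (n = 3), normalized to vehicle.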

Brain [6] = test: Induction of apoptosis in human tau P301L mutant expressing JNPL3 transgenic mouse brain slice assessed as change in alpha-tubulin level at 1 nM after 7 days by densitometry; format: tissue-based; details: 168 h, 0.001 µM; procedure, shortened: as §1
Homo sapiens [7] = species: Homo sapiens; test: Inhibition of human tau aggregation in human tau P301L mutant expressing JNPL3 transgenic mouse brain slices at 100 nM
Homo sapiens [8] = species: Homo sapiens; test: Induction of human tau aggregation in human tau P301L mutant expressing JNPL3 transgenic mouse brain slices at >=300 nM

| SMILES | IC50 [1] | also measured |
| --- | --- | --- |
| CCN1/C(=C/c2sc3ccccc3[n+]2CC)Sc2ccccc21 | 10 µM | – |
| CCCN1/C(=C/C=C/C2=[N+](CCC)c3ccccc3C2(C)C)C(C)(C)c2ccccc21 | 2.57 µM | – |
| CCN1/C(=C/C=C/C=C/c2sc3ccccc3[n+]2CC)Sc2ccccc21 [DITHIAZANINE IODIDE] | 2.15 µM | – |
| CC(/C=C1\Sc2ccccc2N1CCCS(=O)(=O)[O-])=C\c1sc2ccccc2[n+]1CCCS(=O)(=O)[O-].CC[n+]1ccccc1 | > 10 µM | – |
| CCC(/C=C1\Sc2ccc(OC)cc2N1CCO)=C\c1sc2ccc(OC)cc2[n+]1CCO | 0.29 µM | – |
| CCCCCCN1/C(=C/C=C/c2sc3ccccc3[n+]2CCCCCC)Sc2ccccc21 | > 10 µM | Activity (Homo sapiens [2]): inactive |
| CCN1/C(=C/C=C/c2sc3ccccc3[n+]2CC)Sc2ccccc21 | 0.96 µM | – |
| CCN1/C(=C/C=C/c2oc3ccccc3[n+]2CC)Oc2ccccc21 | > 10 µM | Activity (Homo sapiens [3]): inactive |
| CCN1/C(=C/C(C)=C/c2sc3ccccc3[n+]2CC)Sc2ccccc21.[I-] | 0.28 µM | Activity (Homo sapiens [4]): Active; Activity (Brain [5]): Non-toxic; Activity (Brain [6]): Non-toxic; Activity (Homo sapiens [7]): inactive; Activity (Homo sapiens [8]): Active |
| CCN1/C(=C/C(C)=C/c2sc3c4ccccc4ccc3[n+]2CC)Sc2c1ccc1ccccc21 | 3.29 µM | – |
| CCN1/C(=C/C=C/C=C/C=C/c2sc3ccccc3[n+]2CC)Sc2ccccc21 | 5 µM | – |
